Measured values published in ChEMBL document CHEMBL1287679, “Tuning hydrophobicity of highly cationic tetradecameric Gramicidin S analogues using adamantane amino acids” (Bioorg Med Chem, 2010).
Values after ≈ are worked out from the molar mass of the structure shown. Where a SMILES comes first, the peptide text is derived from it. [ ]: non-standard residue; d: D form. Gly(1-adamantyl) = N[C@H](C(=O)O)C12CC3CC(CC(C3)C1)C2; Orn = NCCC[C@H](N)C(=O)O

Assays:
Enterococcus faecalis = experiment: Antimicrobial activity against Enterococcus faecalis ATCC 29212 by broth dilution method; assay type: functional
Procedure, shortened: (§1)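 Stored at −70 °C, grown at 35 °C on Columbia sheep-blood agar, then suspended in physiological saline to OD 0.1 AU at 595 nm and diluted 100× in saline. 2 µL inoculum was added to 50 µL cation-adjusted Mueller Hinton II broth. Peptides in methanol (4 g/L stock) were diluted in water, then two-fold in broth (64–1 mg/L). Incubation was 35 °C for 24–48 h. MIC is the lowest concentration inhibiting growth.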

Staphylococcus aureus [1] = experiment: Antimicrobial activity against methicillin-resistant Staphylococcus aureus N133 by broth dilution method; assay type: functional
Procedure, shortened: (§2)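 Frozen (−70 °C) stocks grown at 35 °C on Columbia sheep-blood agar, suspended in physiological saline to OD595 0.1, diluted 100×; 2 µL inoculum into 50 µL cation-adjusted Mueller Hinton II broth in 96-well plates. Peptides dissolved in methanol (4 g/L), diluted in water, two-fold serial dilutions in broth (64–1 mg/L). Incubation at 35 °C, 24–48 h; MIC = lowest concentration inhibiting growth.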

[2] = Therapeutic index, concentration required to achieve 100% hemolysis in erythrocyte to MIC for Staphylococcus aureus ATCC 29213; conditions: erythrocytes; read-out: Ratio
Procedure, shortened: (§3)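 Therapeutic index was taken as the concentration for 100% haemolysis divided by MIC for the given strain.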

Pseudomonas aeruginosa = experiment: Antimicrobial activity against Pseudomonas aeruginosa ATCC 27853 by broth dilution method; assay type: functional; procedure, shortened: as §1
Staphylococcus aureus [3] = experiment: Antimicrobial activity against methicillin-resistant Staphylococcus aureus ATCC 49775 by broth dilution method; assay type: functional; procedure, shortened: as §2
Staphylococcus aureus [4] = experiment: Antimicrobial activity against community acquired methicillin-resistant Staphylococcus aureus isolate 1110301146 by broth dilution method; assay type: functional; procedure, shortened: as §2
Staphylococcus aureus [5] = experiment: Antimicrobial activity against methicillin-resistant Staphylococcus aureus ATCC 43300 by broth dilution method; assay type: functional; procedure, shortened: as §2
Staphylococcus aureus [6] = experiment: Antimicrobial activity against methicillin-resistant Staphylococcus aureus N229 by broth dilution method; assay type: functional; procedure, shortened: as §2
Staphylococcus aureus [7] = experiment: Antimicrobial activity against methicillin-resistant Staphylococcus aureus isolate 1110301981 by broth dilution method; assay type: functional; procedure, shortened: as §2
[8] = tested on: Staphylococcus epidermidis; experiment: Antimicrobial activity against Staphylococcus epidermidis ATCC 12228 by broth dilution method; assay type: functional; procedure, shortened: as §1
Escherichia coli = experiment: Antimicrobial activity against Escherichia coli ATCC 25922 by broth dilution method; assay type: functional; procedure, shortened: as §1
Staphylococcus aureus [9] = experiment: Antimicrobial activity against Staphylococcus aureus ATCC 29213 by broth dilution method; assay type: functional; procedure, shortened: as §2
[10] = Toxicity in Erythrocyte assessed as concentration required to achieve 100% hemolysis after 4 hrs; assay type: cell-based
Procedure, shortened: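 Heparinized fresh blood was centrifuged (1000g, 10 min, 10 °C). Erythrocytes were washed three times in 0.85% saline and diluted to a 1/25 packed volume. Peptides were prepared as a 1.5 mM stock in 30% DMSO/0.5 mM saline and serially two-fold diluted in triplicate rows. 1% Triton-X served as the full-lysis control. Incubation was 37 °C for 4 h, then centrifugation; supernatant was read. Value is the concentration giving 100% lysis.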

Bacillus cereus = experiment: Antimicrobial activity against Bacillus cereus ATCC 11778 by broth dilution method; assay type: functional; procedure, shortened: as §1
[11] = Therapeutic index, concentration required to achieve 100% hemolysis in erythrocyte to MIC for Escherichia coli ATCC 25922; conditions: erythrocytes; procedure, shortened: as §3

SMILES | MIC (Enterococcus faecalis) [mg/L] | MIC (Staphylococcus aureus [1]) [mg/L] | selectivity ratio [2] | MIC (Pseudomonas aeruginosa) [mg/L] | MIC (Staphylococcus aureus [3]) [mg/L] | MIC (Staphylococcus aureus [4]) [mg/L] | MIC (Staphylococcus aureus [5]) [mg/L] | MIC (Staphylococcus aureus [6]) [mg/L] | MIC (Staphylococcus aureus [7]) [mg/L] | MIC [8] [mg/L] | MIC (Escherichia coli) [mg/L] | MIC (Staphylococcus aureus [9]) [mg/L] | Activity [10] [µM] | MIC (Bacillus cereus) [mg/L] | selectivity ratio [11]
CC(C)C[C@@H]1NC(=O)[C@H](CCCN)NC(=O)[C@H](C23CC4CC(CC(C4)C2)C3)NC(=O)[C@H](CCCN)NC(=O)[C@@H]2CCCN2C(=O)[C@@H](Cc2ccccc2)NC(=O)[C@H](CCCN)NC(=O)[C@H](CC23CC4CC(CC(C4)C2)C3)NC(=O)[C@H](CCCN)NC(=O)[C@H](C23CC4CC(CC(C4)C2)C3)NC(=O)[C@H](CCCN)NC(=O)[C@@H]2CCCN2C(=O)[C@@H](Cc2ccccc2)NC(=O)[C@H](CCCN)NC1=O | 8 (≈ 4.27 µM) | 8 (≈ 4.27 µM) | 1 | 16 (≈ 8.54 µM) | 16 (≈ 8.54 µM) | 8 (≈ 4.27 µM) | 16 (≈ 8.54 µM) | 8 (≈ 4.27 µM) | 8 (≈ 4.27 µM) | 8 (≈ 4.27 µM) | 32 (≈ 17.1 µM) | 16 (≈ 8.54 µM) | 15.6 | 4 (≈ 2.13 µM) | 1
NCCC[C@@H]1NC(=O)[C@H](CC23CC4CC(CC(C4)C2)C3)NC(=O)[C@H](CCCN)NC(=O)[C@H](C23CC4CC(CC(C4)C2)C3)NC(=O)[C@H](CCCN)NC(=O)[C@@H]2CCCN2C(=O)[C@@H](Cc2ccccc2)NC(=O)[C@H](CCCN)NC(=O)[C@H](CC23CC4CC(CC(C4)C2)C3)NC(=O)[C@H](CCCN)NC(=O)[C@H](C23CC4CC(CC(C4)C2)C3)NC(=O)[C@H](CCCN)NC(=O)[C@@H]2CCCN2C(=O)[C@@H](Cc2ccccc2)NC1=O | 32 (≈ 16.3 µM) | 32 (≈ 16.3 µM) | 0.1 | 64 (≈ 32.5 µM) | 32 (≈ 16.3 µM) | 32 (≈ 16.3 µM) | 32 (≈ 16.3 µM) | 32 (≈ 16.3 µM) | 32 (≈ 16.3 µM) | 32 (≈ 16.3 µM) | 64 (≈ 32.5 µM) | 64 (≈ 32.5 µM) | 7.8 | 2 (≈ 1.02 µM) | 0.12
CC(C)C[C@@H]1NC(=O)[C@H](CCCCN)NC(=O)[C@H](C(C)C)NC(=O)[C@@H]2CCCN2C(=O)[C@@H](Cc2ccc(O)cc2)NC(=O)[C@H](CC(C)C)NC(=O)[C@H](CCCCN)NC(=O)[C@H](C(C)C)NC(=O)[C@H](CCCCN)NC(=O)[C@H](CC(C)C)NC(=O)[C@@H]2CCCN2C(=O)[C@@H](Cc2ccc(O)cc2)NC(=O)[C@H](C(C)C)NC(=O)[C@H](CCCCN)NC1=O (cyclo(KLKV[dY]PLKVKL[dY]PV)) |  |  |  |  |  |  |  |  |  |  |  |  | 3.9 |  | 
CC(C)C[C@@H]1NC(=O)[C@H](CCCN)NC(=O)[C@H](C(C)C)NC(=O)[C@@H]2CCCN2C(=O)[C@@H](Cc2ccccc2)NC(=O)[C@H](CC(C)C)NC(=O)[C@H](CCCN)NC(=O)[C@H](C(C)C)NC(=O)[C@H](CCCN)NC(=O)[C@H](CC(C)C)NC(=O)[C@@H]2CCCN2C(=O)[C@@H](Cc2ccccc2)NC(=O)[C@H](C(C)C)NC(=O)[C@H](CCCN)NC1=O (cyclo(L[Orn]V[Orn]L[dF]PV[Orn]L[Orn]V[dF]P)) | 8 (≈ 5.06 µM) |  | 0.2 | 32 (≈ 20.2 µM) |  |  |  |  |  | 8 (≈ 5.06 µM) | 64 (≈ 40.5 µM) | 16 (≈ 10.1 µM) | 3.9 | 4 (≈ 2.53 µM) | 0.1
CC(C)C[C@@H]1NC(=O)[C@H](CCCCN)NC(=O)[C@H](C(C)C)NC(=O)[C@@H]2CCCN2C(=O)[C@@H](Cc2ccc(O)cc2)NC(=O)[C@H](CC(C)C)NC(=O)[C@H](CCCCN)NC(=O)[C@H](C(C)C)NC(=O)[C@H](CCCCN)NC(=O)[C@H](CC(C)C)NC(=O)[C@@H]2CCCN2C(=O)[C@@H](Cc2ccc(O)cc2)NC(=O)[C@H](C(C)C)NC(=O)[C@H](CCCCN)NC1=O (cyclo(VKLKV[dY]PLKVKL[dY]P)) | 32 (≈ 19.2 µM) |  |  | > 64 |  |  |  |  |  | 64 (≈ 38.3 µM) | > 64 | > 64 |  | 32 (≈ 19.2 µM) | 
NCCC[C@@H]1NC(=O)[C@H](C23CC4CC(CC(C4)C2)C3)NC(=O)[C@H](CCCN)NC(=O)[C@@H]2CCCN2C(=O)[C@@H](Cc2ccccc2)NC(=O)[C@H](CCCN)NC(=O)[C@H](C23CC4CC(CC(C4)C2)C3)NC(=O)[C@H](CCCN)NC(=O)[C@@H]2CCCN2C(=O)[C@@H](Cc2ccccc2)NC1=O (cyclo([Orn][dF]P[Orn][Gly(1-adamantyl)][Orn][dF]P[Orn][Gly(1-adamantyl)])) | 8 (≈ 6.03 µM) | 8 (≈ 6.03 µM) | 62.5 | 8 (≈ 6.03 µM) |  | 8 (≈ 6.03 µM) |  | 8 (≈ 6.03 µM) | 8 (≈ 6.03 µM) | 4 (≈ 3.01 µM) | 16 (≈ 12.1 µM) | 8 (≈ 6.03 µM) | 500 | 8 (≈ 6.03 µM) | 62.5
